Results from ChEMBL document CHEMBL4680100, “Revisiting the SAR of the Antischistosomal Aryl Hydantoin (Ro 13-3978)” (J Med Chem, 2016).
In brackets after ≈: the same amount, converted by molar mass.

How the values were obtained:
[1] = Octanol/water partition coefficient, logD of the compound at pH 7.4 by HPLC analysis
Albumin = Albumin (Homo sapiens, UniProt P02768); test: Protein binding in immobilized human serum albumin by HPLC analysis; assay type: ADME; settings: isolated protein
How it was run: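 Binding estimated from gradient HPLC retention on a human albumin column, correlated against standard compounds of known protein binding.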

[2] = Kinetic solubility of the compound in 0.01 M HCl at pH 2 by nephelometry; assay type: physicochemical; settings: read-out: Kinetic_solubility
[3] = Kinetic solubility of compound at pH 6.5 phosphate buffer by nephelometry; assay type: physicochemical; settings: read-out: Kinetic_solubility
[4] = Intrinsic clearance in human liver microsome in presence of NADPH-regenerating system incubated over 60 mins by LC-MS analysis; settings: microsomes, 1 h
[5] = Intrinsic clearance in mouse liver microsome in presence of NADPH-regenerating system incubated over 60 mins by LC-MS analysis; settings: microsomes, 1 h
Schistosoma mansoni = test: Antischistosomal activity against Schistosoma mansoni infected in NMRI mouse assessed as reduction in total worm burden at 100 mg/kg, po administered as single dose starting on day 49 post-infection and measured at 28 days post treatment relative to control; assay type: functional; design: scale not given: the % may be the effect or the level left; settings: time 28 day
How it was run: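 S. mansoni-infected NMRI mice treated on day 49 post-infection with a single oral dose, dissolved or suspended in 7% v/v Tween 80, 3% v/v ethanol (10 mL/kg), five mice per group. Sacrificed and dissected 28 d post-treatment; worms counted to give total worm burden reduction versus untreated controls. Kruskal–Wallis test on medians, treatment versus control.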

L6 = test: Cytotoxicity against rat L6 cells assessed as reduction in cell viability at up to 30 uM; assay type: cell-based
Androgen receptor = molecular target: T1, Androgen receptor (Homo sapiens, UniProt P10275)
T1 sequence (P10275 whole entry): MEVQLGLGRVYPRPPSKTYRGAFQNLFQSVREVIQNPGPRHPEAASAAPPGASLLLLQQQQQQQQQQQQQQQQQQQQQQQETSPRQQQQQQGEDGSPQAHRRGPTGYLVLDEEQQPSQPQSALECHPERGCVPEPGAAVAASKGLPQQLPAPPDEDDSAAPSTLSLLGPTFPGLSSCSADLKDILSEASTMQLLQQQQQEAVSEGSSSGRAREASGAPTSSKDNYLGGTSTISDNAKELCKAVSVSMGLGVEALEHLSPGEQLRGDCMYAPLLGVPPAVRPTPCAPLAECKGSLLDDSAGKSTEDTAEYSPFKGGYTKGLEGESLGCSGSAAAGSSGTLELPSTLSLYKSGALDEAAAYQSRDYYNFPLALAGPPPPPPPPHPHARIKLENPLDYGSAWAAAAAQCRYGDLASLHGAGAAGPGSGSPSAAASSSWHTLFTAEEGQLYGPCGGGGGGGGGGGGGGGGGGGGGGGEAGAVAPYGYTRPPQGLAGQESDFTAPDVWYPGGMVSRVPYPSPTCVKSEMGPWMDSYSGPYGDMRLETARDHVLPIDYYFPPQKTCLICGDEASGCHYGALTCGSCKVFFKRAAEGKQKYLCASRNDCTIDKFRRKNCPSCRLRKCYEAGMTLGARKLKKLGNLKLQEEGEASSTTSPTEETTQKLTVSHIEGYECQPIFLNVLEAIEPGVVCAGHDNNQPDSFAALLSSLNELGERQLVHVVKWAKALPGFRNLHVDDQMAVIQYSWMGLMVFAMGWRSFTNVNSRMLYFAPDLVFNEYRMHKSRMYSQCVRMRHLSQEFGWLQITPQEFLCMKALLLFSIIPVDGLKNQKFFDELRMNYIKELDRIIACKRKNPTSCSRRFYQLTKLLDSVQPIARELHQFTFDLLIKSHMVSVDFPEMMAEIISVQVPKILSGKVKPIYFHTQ

Sequence of Albumin (P02768 whole entry): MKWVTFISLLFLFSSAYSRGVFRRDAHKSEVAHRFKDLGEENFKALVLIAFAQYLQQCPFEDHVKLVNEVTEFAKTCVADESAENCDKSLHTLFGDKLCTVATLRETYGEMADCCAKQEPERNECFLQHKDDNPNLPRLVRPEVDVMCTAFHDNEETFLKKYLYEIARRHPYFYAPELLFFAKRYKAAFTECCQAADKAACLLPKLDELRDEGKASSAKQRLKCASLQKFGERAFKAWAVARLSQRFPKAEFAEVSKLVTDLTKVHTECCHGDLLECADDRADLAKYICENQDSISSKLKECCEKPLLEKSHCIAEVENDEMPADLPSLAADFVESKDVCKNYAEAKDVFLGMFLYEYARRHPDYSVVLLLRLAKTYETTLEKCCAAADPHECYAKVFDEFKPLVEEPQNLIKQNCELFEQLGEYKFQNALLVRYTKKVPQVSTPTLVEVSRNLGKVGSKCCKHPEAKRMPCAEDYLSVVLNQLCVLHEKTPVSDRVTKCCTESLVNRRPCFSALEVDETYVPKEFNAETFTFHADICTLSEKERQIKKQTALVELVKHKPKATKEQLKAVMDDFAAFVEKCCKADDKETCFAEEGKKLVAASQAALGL

Compound	logD [1]	PPB (Albumin)	solubility kinetic [2]	solubility kinetic [3]	CLH [4]	CLH [5]	Activity (Schistosoma mansoni)	Activity (L6)	IC50 (Androgen receptor)
CC(C)(NC(=O)Nc1ccc(F)c(C(F)(F)F)c1)C(=O)O	1.1	94.3%	25 µg/mL (≈ 81.1 µM)	> 100 µg/mL	< 7 µL/min/mg	< 7 µL/min/mg	67%	Non-Toxic	3.1 µM
CC1(C)NC(=O)N(c2ccc(C(F)(F)F)nc2)C1=O	1.8	18.3%	> 100 µg/mL	> 100 µg/mL	< 7 µL/min/mg	< 7 µL/min/mg	0%	Non-Toxic	> 10 µM
CC1(C)NC(=O)N(Cc2ccc(F)c(C(F)(F)F)c2)C1=O	2.9	82.1%	50 µg/mL (≈ 164 µM)	> 100 µg/mL	17 µL/min/mg	11 µL/min/mg	56%	Non-Toxic	4.2 µM
O=C1NC2(CCCCC2)C(=O)N1c1ccc(F)c(C(F)(F)F)c1	3.5	74.9%	3.1 µg/mL (≈ 9.39 µM)	3.1 µg/mL (≈ 9.39 µM)	25 µL/min/mg	122 µL/min/mg	42%	Non-Toxic	4.2 µM
Cc1ccc(N2C(=O)NC(C)(C)C2=O)cc1C(F)(F)F	2.8	64.8%	> 100 µg/mL	> 100 µg/mL	< 7 µL/min/mg	16 µL/min/mg	4.8%	Non-Toxic	> 10 µM
CC1(C)NC(=O)N(c2ccc(Cl)c(C(F)(F)F)c2)C1=O	3	79.6%	> 100 µg/mL	> 100 µg/mL	< 7 µL/min/mg	< 7 µL/min/mg	75%	Non-Toxic	1.3 µM
CC1(C)NC(=O)C(c2ccc(F)c(C(F)(F)F)c2)C1=O (stereo unspecified)	0.5	93.3%	25 µg/mL (≈ 86.4 µM)	> 100 µg/mL	< 7 µL/min/mg	< 7 µL/min/mg	0%	Non-Toxic	> 10 µM
CC1(C)NC(=O)N(c2cnccn2)C1=O	0.3	5.8%	> 100 µg/mL	> 100 µg/mL	< 7 µL/min/mg	< 7 µL/min/mg	42%	Non-Toxic	> 10 µM
CC1(C)C(=O)N(c2ccc(F)c(C(F)(F)F)c2)C(=O)N1CC#N	3.4	48.2%	25 µg/mL (≈ 75.9 µM)	25 µg/mL (≈ 75.9 µM)	–	–	91%	Non-Toxic	0.29 µM
CC1(C)NC(=O)N(c2cccnc2)C1=O	0.2	6.6%	> 100 µg/mL	> 100 µg/mL	< 7 µL/min/mg	< 7 µL/min/mg	38%	Non-Toxic	9.6 µM
CC1(C)CNC(=O)N(c2ccc(F)c(C(F)(F)F)c2)C1=O	2.5	21.5%	12.5 µg/mL (≈ 41.1 µM)	12.5 µg/mL (≈ 41.1 µM)	9 µL/min/mg	15 µL/min/mg	19%	Non-Toxic	6.9 µM
CC1(C)CN(c2ccc(F)c(C(F)(F)F)c2)C(=O)N1	3.2	78.3%	12.5 µg/mL (≈ 45.3 µM)	12.5 µg/mL (≈ 45.3 µM)	< 7 µL/min/mg	30 µL/min/mg	59%	Non-Toxic	8.1 µM
O=C1C2CCCN2C(=O)N1c1ccc(F)c(C(F)(F)F)c1 (stereo unspecified)	3	46%	25 µg/mL (≈ 82.7 µM)	25 µg/mL (≈ 82.7 µM)	30 µL/min/mg	144 µL/min/mg	0%	Non-Toxic	3.5 µM
CC1(C)NC(=O)N(c2ccnc3ccccc23)C1=O	1.2	16.9%	> 100 µg/mL	> 100 µg/mL	< 7 µL/min/mg	< 7 µL/min/mg	17%	Non-Toxic	1.3 µM
CC1(C)NC(=O)N(c2ccncc2)C1=O	–	6.7%	50 µg/mL (≈ 244 µM)	> 100 µg/mL	< 7 µL/min/mg	11 µL/min/mg	1.8%	Non-Toxic	3.8 µM
CC1(C)C(=O)NC(=O)N1c1ccc(F)c(C(F)(F)F)c1	2.5	67.1%	25 µg/mL (≈ 86.1 µM)	25 µg/mL (≈ 86.1 µM)	< 7 µL/min/mg	< 7 µL/min/mg	0%	Non-Toxic	2.8 µM
CC1(C)CC(=O)N(c2ccc(F)c(C(F)(F)F)c2)C1=O	3.4	42.5%	12.5 µg/mL (≈ 43.2 µM)	12.5 µg/mL (≈ 43.2 µM)	11 µL/min/mg	10 µL/min/mg	42%	Non-Toxic	0.91 µM
CC1(C)OC(=O)N(c2ccc(F)c(C(F)(F)F)c2)C1=O	3.7	58.1%	3.1 µg/mL (≈ 10.6 µM)	3.1 µg/mL (≈ 10.6 µM)	12 µL/min/mg	12 µL/min/mg	11%	Non-Toxic	2.1 µM
O=C1CNC(=O)N1c1ccc(F)c(C(F)(F)F)c1	2	43.6%	> 100 µg/mL	> 100 µg/mL	< 7 µL/min/mg	13 µL/min/mg	0%	Non-Toxic	0.26 µM
CC1(CO)NC(=O)N(c2ccc(F)c(C(F)(F)F)c2)C1=O (stereo unspecified)	1.9	34.3%	25 µg/mL (≈ 81.6 µM)	25 µg/mL (≈ 81.6 µM)	< 7 µL/min/mg	< 7 µL/min/mg	0%	Non-Toxic	4.8 µM
CC1(C)CC(=O)N(c2ccc(F)c(C(F)(F)F)c2)C(=O)N1	2.4	15%	25 µg/mL (≈ 82.2 µM)	25 µg/mL (≈ 82.2 µM)	< 7 µL/min/mg	< 7 µL/min/mg	51%	Non-Toxic	> 10 µM
CC1(C)NC(=O)N(c2ccc(F)c(C#N)c2)C1=O	1.7	14.6%	> 100 µg/mL	> 100 µg/mL	< 7 µL/min/mg	< 7 µL/min/mg	10%	Non-Toxic	3.7 µM
CC1(C)NC(=O)N(c2ccc([N+](=O)[O-])c(C(F)(F)F)c2)C1=O [NILUTAMIDE]	3	70.3%	50 µg/mL (≈ 158 µM)	50 µg/mL (≈ 158 µM)	< 7 µL/min/mg	< 7 µL/min/mg	31%	–	–
O=C(C1CCCCC1)N1CC(=O)N2CCc3ccccc3C2C1 (stereo unspecified) [PRAZIQUANTEL]	3	–	> 100 µg/mL	> 100 µg/mL	–	–	18%	–	–
